Measurements taken from ChEMBL document CHEMBL5532695, “4-Trifluoromethyl bithiazoles as broad-spectrum antimicrobial agents for virus-related bacterial infections or co-infections” (RSC Med Chem, 2024).

Legend:
[1] = Cytotoxicity against human HeLa cells assessed as reduction in cell viability by MTT assay; assay type: toxicity, cell-based
Procedure, shortened: (§1)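 MTT viability on HeLa or VeroE6 cells, run in parallel with the antiviral assays. CC50 from variable-slope sigmoidal dose–response regression.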

[2] = Cytotoxicity against african green monkey Vero E6 cells assessed as reduction in cell viability by MTT assay; assay type: toxicity, cell-based; conditions: chlorocebus sabaeus, Vero E6 cells (Vero C1008); procedure, shortened: as §1
Bacillus subtilis [3] = experiment: Antibacterial activity against Bacillus subtilis ATCC 6633 assessed as reduction in microbial growth measured after 18 hrs by CLSI based broth microdilution method; assay type: functional
Procedure, shortened: (§2)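 MIC by CLSI broth microdilution in Mueller–Hinton medium, triplicate. Inoculum 5 × 10^4 CFU per well. Compounds taken up in DMSO (50 mg mL−1 stock) and diluted in medium. Read after 18 h at 35 ± 2 °C.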

Bacillus subtilis [4] = experiment: Bactericidal activity against Bacillus subtilis ATCC 6633 assessed as reduction in microbial growth measured after 18 hrs by CLSI based broth microdilution method; assay type: functional
Procedure, shortened: (§3)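 MBC by CLSI broth microdilution in Mueller–Hinton medium, triplicate. Inoculum 5 × 10^4 CFU per well. Read after 18 h at 35 ± 2 °C.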

Enterococcus faecalis [5] = experiment: Antibacterial activity against Enterococcus faecalis ATCC 29212 assessed as reduction in microbial growth measured after 18 hrs by CLSI based broth microdilution method; assay type: functional; procedure, shortened: as §2
Enterococcus faecalis [6] = experiment: Bactericidal activity against Enterococcus faecalis ATCC 29212 assessed as reduction in microbial growth measured after 18 hrs by CLSI based broth microdilution method; assay type: functional; procedure, shortened: as §3
Streptococcus pyogenes [7] = experiment: Antibacterial activity against Streptococcus pyogenes ATCC 12344 assessed as reduction in microbial growth measured after 18 hrs by CLSI based broth microdilution method; assay type: functional; procedure, shortened: as §2
Streptococcus pyogenes [8] = experiment: Bactericidal activity against Streptococcus pyogenes ATCC 12344 assessed as reduction in microbial growth measured after 18 hrs by CLSI based broth microdilution method; assay type: functional; procedure, shortened: as §3
Staphylococcus aureus [9] = experiment: Antibacterial activity against Staphylococcus aureus ATCC 25923 assessed as reduction in microbial growth measured after 18 hrs by CLSI based broth microdilution method; assay type: functional; procedure, shortened: as §2
Escherichia coli = experiment: Synergistic antibacterial activity against Escherichia coli CCUGT incubated for 18 to 24 hrs in presence of colistin by broth microdilution method; assay type: functional; conditions: time 18-24 hrs
Klebsiella pneumoniae = experiment: Synergistic antibacterial activity against Klebsiella pneumoniae ATCC 13833 incubated for 18 to 24 hrs in presence of colistin by broth microdilution method; assay type: functional; conditions: time 18-24 hrs
Acinetobacter baumannii = experiment: Synergistic antibacterial activity against Acinetobacter baumannii ATCC 17978 incubated for 18 to 24 hrs in presence of colistin by broth microdilution method; assay type: functional; conditions: time 18-24 hrs
Pseudomonas aeruginosa = experiment: Synergistic antibacterial activity against Pseudomonas aeruginosa ATCC 27853 incubated for 18 to 24 hrs in presence of colistin by broth microdilution method; assay type: functional; conditions: time 18-24 hrs
Staphylococcus aureus [10] = experiment: Antibacterial activity against methicillin-resistant Staphylococcus aureus ATCC 43300 assessed as reduction in microbial growth measured after 18 hrs by CLSI based broth microdilution method; assay type: functional
Procedure, shortened: (§4)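 Gram-positive clinical isolates; compounds dissolved in DMSO (50 mg mL−1 stock) and diluted in medium; MIC by CLSI broth microdilution in Mueller–Hinton medium, inoculum 5 × 10^4 CFU per well, read after 18 h at 35 ± 2 °C; triplicate.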

Staphylococcus aureus [11] = experiment: Bactericidal activity against methicillin-resistant Staphylococcus aureus ATCC 43300 assessed as reduction in microbial growth measured after 18 hrs by CLSI based broth microdilution method; assay type: functional
Staphylococcus warneri [12] = experiment: Antibacterial activity against oxacillin-resistant Staphylococcus warneri SI-5/2011 assessed as reduction in microbial growth measured after 18 hrs by CLSI based broth microdilution method; assay type: functional; procedure, shortened: as §4
Staphylococcus warneri [13] = experiment: Bactericidal activity against oxacillin-resistant Staphylococcus warneri SI-5/2011 assessed as reduction in microbial growth measured after 18 hrs by CLSI based broth microdilution method; assay type: functional
[14] = test system: Staphylococcus haemolyticus; experiment: Antibacterial activity against oxacillin-resistant Staphylococcus haemolyticus SI-6/2011 assessed as reduction in microbial growth measured after 18 hrs by CLSI based broth microdilution method; assay type: functional; procedure, shortened: as §4
[15] = test system: Staphylococcus haemolyticus; experiment: Bactericidal activity against oxacillin-resistant Staphylococcus haemolyticus SI-6/2011 assessed as reduction in microbial growth measured after 18 hrs by CLSI based broth microdilution method; assay type: functional
[16] = test system: Staphylococcus epidermidis; experiment: Antibacterial activity against linezolid-resistant Staphylococcus epidermidis SI-1266 assessed as reduction in microbial growth measured after 18 hrs by CLSI based broth microdilution method; assay type: functional; procedure, shortened: as §4
[17] = test system: Staphylococcus epidermidis; experiment: Bactericidal activity against linezolid-resistant Staphylococcus epidermidis SI-1266 assessed as reduction in microbial growth measured after 18 hrs by CLSI based broth microdilution method; assay type: functional
Enterococcus faecium [18] = experiment: Antibacterial activity against Vancomycin/teicoplanin resistant Enterococcus faecium SI-759 assessed as reduction in microbial growth measured after 18 hrs by CLSI based broth microdilution method; assay type: functional; procedure, shortened: as §4
Enterococcus faecium [19] = experiment: Bactericidal activity against Vancomycin/teicoplanin resistant Enterococcus faecium SI-759 assessed as reduction in microbial growth measured after 18 hrs by CLSI based broth microdilution method; assay type: functional
Enterococcus faecium [20] = experiment: Antibacterial activity against Vancomycin resistant Enterococcus faecium SI-1831 assessed as reduction in microbial growth measured after 18 hrs by CLSI based broth microdilution method; assay type: functional; procedure, shortened: as §4
Enterococcus faecium [21] = experiment: Bactericidal activity against Vancomycin resistant Enterococcus faecium SI-1831 assessed as reduction in microbial growth measured after 18 hrs by CLSI based broth microdilution method; assay type: functional
Enterococcus faecium [22] = experiment: Antibacterial activity against Vancomycin resistant Enterococcus faecium SI-3856B assessed as reduction in microbial growth measured after 18 hrs by CLSI based broth microdilution method; assay type: functional; procedure, shortened: as §4
Enterococcus faecium [23] = experiment: Bactericidal activity against Vancomycin resistant Enterococcus faecium SI-3856B assessed as reduction in microbial growth measured after 18 hrs by CLSI based broth microdilution method; assay type: functional
rhinovirus A16 [24] = conditions: hela
enterovirus D68 [25] = conditions: hela
Zika virus [26] = conditions: vero e6
[27] = target: Phosphatidylinositol 4-kinase beta (Homo sapiens, UniProt Q9UBF8); experiment: Inhibition of recombinant full length his tagged PI4KB (unknown origin) incubated for 10 mins in presence of ATP by ADP-glo kinase assay
Sequence of Phosphatidylinositol 4-kinase beta (Q9UBF8 whole entry): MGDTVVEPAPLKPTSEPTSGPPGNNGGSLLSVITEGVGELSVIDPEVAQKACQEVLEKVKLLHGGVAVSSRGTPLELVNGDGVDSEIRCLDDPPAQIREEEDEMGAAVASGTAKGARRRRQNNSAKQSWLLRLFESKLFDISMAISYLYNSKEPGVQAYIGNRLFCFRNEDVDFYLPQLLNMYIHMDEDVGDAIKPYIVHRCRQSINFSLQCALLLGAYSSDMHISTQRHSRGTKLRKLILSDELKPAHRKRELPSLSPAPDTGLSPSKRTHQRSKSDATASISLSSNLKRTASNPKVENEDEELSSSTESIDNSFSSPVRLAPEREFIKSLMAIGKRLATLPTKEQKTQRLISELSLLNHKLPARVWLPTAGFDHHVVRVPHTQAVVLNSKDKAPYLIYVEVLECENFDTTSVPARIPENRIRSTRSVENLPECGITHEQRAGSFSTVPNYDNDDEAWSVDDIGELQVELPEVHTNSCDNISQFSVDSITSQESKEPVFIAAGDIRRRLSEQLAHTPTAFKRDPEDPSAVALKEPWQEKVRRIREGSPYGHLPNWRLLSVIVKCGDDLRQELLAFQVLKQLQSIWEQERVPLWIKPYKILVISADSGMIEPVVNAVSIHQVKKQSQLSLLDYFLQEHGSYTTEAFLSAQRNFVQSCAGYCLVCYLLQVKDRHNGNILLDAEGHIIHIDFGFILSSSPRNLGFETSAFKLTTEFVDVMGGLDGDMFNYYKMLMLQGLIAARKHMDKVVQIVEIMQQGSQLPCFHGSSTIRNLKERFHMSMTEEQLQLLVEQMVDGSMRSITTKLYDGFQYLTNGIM

rhinovirus A16 [28] = experiment: microbe, parasite or virus in culture; conditions: Rhinovirus A, HeLa, 48 h
enterovirus D68 [29] = experiment: microbe, parasite or virus in culture; conditions: Enterovirus D, HeLa, 48 h
Zika virus [30] = experiment: microbe, parasite or virus in culture; conditions: Vero C1008, 72 h
Staphylococcus aureus [31] = experiment: Bactericidal activity against Staphylococcus aureus ATCC 25923 assessed as reduction in microbial growth measured after 18 hrs by CLSI based broth microdilution method; assay type: functional; procedure, shortened: as §3

SMILES	MIC (Bacillus subtilis [3]) [µg/mL]	MIC (Enterococcus faecalis [5]) [µg/mL]	MIC (Streptococcus pyogenes [7]) [µg/mL]	MIC (Staphylococcus aureus [9]) [µg/mL]	IC50 (Zika virus [26])	IC50 [27]	IC50 (rhinovirus A16 [28]) [µM]	IC50 (enterovirus D68 [29]) [µM]	CC50 [1] [µM]	CC50 [2] [µM]	MBC (Bacillus subtilis [4]) [µg/mL]	MBC (Enterococcus faecalis [6]) [µg/mL]	MBC (Streptococcus pyogenes [8]) [µg/mL]	MAC (Escherichia coli) [µg/mL]	MAC (Klebsiella pneumoniae) [µg/mL]	MAC (Acinetobacter baumannii) [µg/mL]	MAC (Pseudomonas aeruginosa) [µg/mL]	MIC (Staphylococcus aureus [10]) [µg/mL]	IC50 (rhinovirus A16 [24])	IC50 (enterovirus D68 [25])	other results
O=C(O)c1cc(Nc2nc(-c3sc(NC(=O)c4ccccc4)nc3C(F)(F)F)cs2)cc(C(F)(F)F)c1	4	2	2	> 32	Not Active	–	–	–	> 50	> 50	32	> 32	> 32	>64	>64	>64	>64	> 64	Not Active	Not Active	MBC (Staphylococcus aureus [11]): > 64 µg/mL; MIC (Staphylococcus warneri [12]): > 64 µg/mL; MBC (Staphylococcus warneri [13]): > 64 µg/mL; MIC [14]: 32 µg/mL; MBC [15]: > 64 µg/mL; MIC [16]: 32 µg/mL; MBC [17]: > 64 µg/mL; MIC (Enterococcus faecium [18]): 64 µg/mL; MBC (Enterococcus faecium [19]): > 64 µg/mL; MIC (Enterococcus faecium [20]): > 64 µg/mL; MBC (Enterococcus faecium [21]): > 64 µg/mL; MIC (Enterococcus faecium [22]): > 64 µg/mL; MBC (Enterococcus faecium [23]): > 64 µg/mL
CC(C)(C)C(=O)Nc1nc(C(F)(F)F)c(-c2csc(Nc3ccc(O)c(C(=O)O)c3)n2)s1	32	> 32	16	> 32	Not Active	–	9.77	10	> 50	> 50	> 32	–	> 32	>64	>64	>64	>64	–	–	–	–
CC(C)(C)C(=O)Nc1nc(C(F)(F)F)c(-c2csc(Nc3cc(C(=O)O)cc(C(F)(F)F)c3)n2)s1	16	32	4	16	Not Active	–	9.52	4.18	> 50	> 50	16	> 32	4	>64	>64	>64	>64	8	–	–	MBC (Staphylococcus aureus [31]): < 32 µg/mL; MBC (Staphylococcus aureus [11]): > 64 µg/mL; MIC (Staphylococcus warneri [12]): 16 µg/mL; MBC (Staphylococcus warneri [13]): > 64 µg/mL; MIC [14]: 16 µg/mL; MBC [15]: > 64 µg/mL; MIC [16]: 16 µg/mL; MBC [17]: 64 µg/mL; MIC (Enterococcus faecium [18]): 16 µg/mL; MBC (Enterococcus faecium [19]): > 64 µg/mL; MIC (Enterococcus faecium [20]): 16 µg/mL; MBC (Enterococcus faecium [21]): > 64 µg/mL; MIC (Enterococcus faecium [22]): 32 µg/mL; MBC (Enterococcus faecium [23]): > 64 µg/mL
CC(C)(C)C(=O)Nc1nc(C(F)(F)F)c(-c2csc(Nc3cc(C(=O)O)cc(C(=O)O)c3)n2)s1	> 32	> 32	> 32	> 32	Not Active	Not Active	–	12.3	> 50	> 50	–	–	–	>64	>64	>64	>64	–	Not Active	–	–
CC(C)(C)C(=O)Nc1nc(C(F)(F)F)c(-c2c[nH]c(Nc3cccc(C(F)(F)F)c3)n2)s1	> 32	> 32	> 32	> 32	–	Not Active	10.4	5.74	> 50	> 50	–	–	–	32	>64	16	>64	–	–	–	IC50 (Zika virus [30]): 8.52 µM
O=C(Nc1nc(C(F)(F)F)c(-c2csc(Nc3ccc(O)c(C(=O)O)c3)n2)s1)c1ccccc1	16	16	4	16	Not Active	Not Active	–	–	> 50	> 50	> 32	> 32	32	>64	>64	>64	>64	32	Not Active	Not Active	MBC (Staphylococcus aureus [31]): 32 µg/mL; MBC (Staphylococcus aureus [11]): > 64 µg/mL; MIC (Staphylococcus warneri [12]): 64 µg/mL; MBC (Staphylococcus warneri [13]): 64 µg/mL; MIC [14]: 32 µg/mL; MBC [15]: 64 µg/mL; MIC [16]: 32 µg/mL; MBC [17]: 64 µg/mL; MIC (Enterococcus faecium [18]): 16 µg/mL; MBC (Enterococcus faecium [19]): 64 µg/mL; MIC (Enterococcus faecium [20]): 32 µg/mL; MBC (Enterococcus faecium [21]): > 64 µg/mL; MIC (Enterococcus faecium [22]): 32 µg/mL; MBC (Enterococcus faecium [23]): > 64 µg/mL

Further lines, with some results ahead:

MIC (Bacillus subtilis [3]) [µg/mL]	MIC (Enterococcus faecalis [5]) [µg/mL]	MIC (Streptococcus pyogenes [7]) [µg/mL]	MIC (Staphylococcus aureus [9]) [µg/mL]	IC50 (Zika virus [26])	IC50 [27]	IC50 (rhinovirus A16 [28]) [µM]	IC50 (enterovirus D68 [29]) [µM]	SMILES	CC50 [1] [µM]	CC50 [2] [µM]	MBC (Bacillus subtilis [4]) [µg/mL]	MBC (Enterococcus faecalis [6]) [µg/mL]	MBC (Streptococcus pyogenes [8]) [µg/mL]	MAC (Escherichia coli) [µg/mL]	MAC (Klebsiella pneumoniae) [µg/mL]	MAC (Acinetobacter baumannii) [µg/mL]	MAC (Pseudomonas aeruginosa) [µg/mL]	MIC (Staphylococcus aureus [10]) [µg/mL]	IC50 (rhinovirus A16 [24])	IC50 (enterovirus D68 [25])	other results
> 32	> 32	> 32	> 32	–	Not Active	0.25	2.01	COC(=O)c1cc(Nc2nc(-c3sc(NC(=O)C(C)(C)C)nc3C(F)(F)F)cs2)cc(C(F)(F)F)c1	47.3	> 50	–	–	–	>64	>64	>64	>64	–	–	–	IC50 (Zika virus [30]): 6.13 µM
> 32	> 32	> 32	> 32	Not Active	Not Active	2.44	–	COC(=O)c1cc(Nc2nc(-c3sc(NC(=O)c4ccccc4)nc3C(F)(F)F)cs2)cc(C(F)(F)F)c1	22.9	> 50	–	–	–	>64	>64	>64	>64	–	–	Not Active	–
> 32	> 32	> 32	> 32	Not Active	Not Active	–	–	O=C(O)c1cc(Nc2nc(-c3sc(NC(=O)c4ccccc4)nc3C(F)(F)F)cs2)cc(C(=O)O)c1	> 50	> 50	–	–	–	>64	>64	>64	>64	–	Not Active	Not Active	–
